Measurements published in ChEMBL document CHEMBL5344461, “ZX703: A Small-Molecule Degrader of GPX4 Inducing Ferroptosis in Human Cancer Cells” (ACS Med Chem Lett, 2024).
Calls of active or inactive are those of the source. The calls are words filed in the database; no cut-off is given here.

What was measured:
HT-1080 [1] = test: Antiproliferative activity against human HT-1080 cells assessed as inhibition of cell growth incubated for 24 hrs by CCK-8 assay; assay type: functional, cell-based; conditions: for IC50: HT-1080, 24 h
Method in brief: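 HT1080 cells exposed to compound for 24 h; viability read by CCK-8; IC50 from growth inhibition.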

[2] = molecular target: Protein cereblon/Phospholipid hydroperoxide glutathione peroxidase GPX4 (Homo sapiens, UniProt P36969+Q96SW2); test: PROTAC activity at CRBN/GPX4 (unknown origin); assay type: protein assay
[3] = molecular target: T1, von Hippel-Lindau disease tumor suppressor/Phospholipid hydroperoxide glutathione peroxidase GPX4 (Homo sapiens) (UniProt P40337+P36969); test: PROTAC activity at VHL/GPX4 in human HT-1080 cells assessed as induction of protein degradation at 0.2 uM incubated for 12 hrs in presence of MG132 and chloroquine by Western blot analysis; assay type: cell-based
Method in brief: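 HT1080 cells treated 12 h with degrader alongside MG132 (0.3 μM) and chloroquine (50 μM); chloroquine given as pretreatment. GPX4 detected by Western blot, band density quantified by gray-scale analysis.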

HT-1080 [4] = test: Induction of ROS accumulation in human HT-1080 cells incubated for 12 hrs by DCFH-DA staining based flow cytometry analysis; assay type: functional, cell-based; conditions: dose 0.25-1 µM
Method in brief: (§1)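 HT1080 cells loaded with 10 μM DCFH-DA, then treated 12 h with compound at various concentrations; intracellular ROS measured by flow cytometry. For the rescue arm, cells were pretreated 2 h with ferroptosis inhibitor Fer-1 (5 μM) and kept in its presence.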

[5] = molecular target: T1, von Hippel-Lindau disease tumor suppressor/Phospholipid hydroperoxide glutathione peroxidase GPX4 (Homo sapiens); test: PROTAC activity at VHL/GPX4 in human HT-1080 cells assessed as induction of protein degradation by measuring maximal degradation at 0.06 to 5 uM by Western blot analysis relative to control; assay type: cell-based; conditions: dose 0.06-5 µM
[6] = molecular target: T1, von Hippel-Lindau disease tumor suppressor/Phospholipid hydroperoxide glutathione peroxidase GPX4 (Homo sapiens); test: PROTAC activity at VHL/GPX4 in human HT-1080 cells assessed as induction of protein degradation at 0.2 uM measured after 6 hrs by Western blot analysis relative to control; assay type: cell-based
Method in brief: (§2)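 Time course in HT1080 cells at 0.2 μM compound. GPX4 detected by Western blot. Band density was quantified by gray-scale densitometry and normalized to GAPDH.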

[7] = molecular target: von Hippel-Lindau disease tumor suppressor/Phospholipid hydroperoxide glutathione peroxidase GPX4 (Homo sapiens, UniProt P36969+P40337); test: (§3) PROTAC activity at VHL/GPX4 in human HT-1080 cells assessed as induction of protein degradation by Western blot analysis; assay type: cell-based
[8] = molecular target: T1, von Hippel-Lindau disease tumor suppressor/Phospholipid hydroperoxide glutathione peroxidase GPX4 (Homo sapiens); test: as §3; assay type: cell-based
[9] = molecular target: T1, von Hippel-Lindau disease tumor suppressor/Phospholipid hydroperoxide glutathione peroxidase GPX4 (Homo sapiens); test: PROTAC activity at VHL/GPX4 in human HT-1080 cells assessed as induction of protein degradation at 0.2 uM measured after 12 hrs by Western blot analysis relative to control; assay type: cell-based; method in brief: as §2
[10] = molecular target: T1, von Hippel-Lindau disease tumor suppressor/Phospholipid hydroperoxide glutathione peroxidase GPX4 (Homo sapiens); test: PROTAC activity at VHL/GPX4 in human HT-1080 cells assessed as induction of protein degradation at 0.2 uM measured for 24 hrs by Western blot analysis; assay type: cell-based; method in brief: as §2
HT-1080 [11] = test: Induction of ROS accumulation in human HT-1080 cells at 1 uM pretreated with ferroptosis inhibitor, Fer-1 for 2 hrs followed by compound addition and further incubated for 12 hrs by DCFH-DA staining based flow cytometry analysis; assay type: functional, cell-based; method in brief: as §1

T1 sequence (P36969 whole entry, looked up): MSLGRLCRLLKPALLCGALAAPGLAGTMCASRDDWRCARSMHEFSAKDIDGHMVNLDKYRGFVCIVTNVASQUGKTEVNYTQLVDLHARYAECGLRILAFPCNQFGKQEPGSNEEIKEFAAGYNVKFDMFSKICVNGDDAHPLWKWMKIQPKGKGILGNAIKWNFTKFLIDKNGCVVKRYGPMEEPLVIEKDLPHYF
T1 sequence (P40337 whole entry, looked up): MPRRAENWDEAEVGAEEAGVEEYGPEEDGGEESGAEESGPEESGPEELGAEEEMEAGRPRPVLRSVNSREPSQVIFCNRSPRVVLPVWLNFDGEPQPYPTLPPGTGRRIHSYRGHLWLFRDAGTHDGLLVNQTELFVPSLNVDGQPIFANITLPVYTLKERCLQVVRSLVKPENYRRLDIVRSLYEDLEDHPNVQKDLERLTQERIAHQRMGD
Sequence of Protein cereblon/Phospholipid hydroperoxide glutathione peroxidase GPX4 (Q96SW2 whole entry): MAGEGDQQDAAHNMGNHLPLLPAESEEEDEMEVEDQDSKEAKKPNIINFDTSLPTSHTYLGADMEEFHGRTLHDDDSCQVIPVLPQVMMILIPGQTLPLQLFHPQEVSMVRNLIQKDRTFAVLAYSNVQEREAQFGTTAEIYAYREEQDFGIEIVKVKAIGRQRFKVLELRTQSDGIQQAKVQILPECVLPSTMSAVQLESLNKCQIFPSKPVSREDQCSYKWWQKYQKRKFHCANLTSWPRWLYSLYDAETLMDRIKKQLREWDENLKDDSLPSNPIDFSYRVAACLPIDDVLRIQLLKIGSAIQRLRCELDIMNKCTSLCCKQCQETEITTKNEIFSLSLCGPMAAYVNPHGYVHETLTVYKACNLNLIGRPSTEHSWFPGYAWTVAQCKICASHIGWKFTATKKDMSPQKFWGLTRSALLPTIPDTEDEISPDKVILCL
Sequence of Protein cereblon/Phospholipid hydroperoxide glutathione peroxidase GPX4 (P36969 whole entry): as the sequence (P36969 whole entry, looked up) above
Sequence of von Hippel-Lindau disease tumor suppressor/Phospholipid hydroperoxide glutathione peroxidase GPX4 (P40337 whole entry): as the sequence (P40337 whole entry, looked up) above
Sequence of von Hippel-Lindau disease tumor suppressor/Phospholipid hydroperoxide glutathione peroxidase GPX4 (P36969 whole entry): as the sequence (P36969 whole entry, looked up) above

SMILES | IC50 (HT-1080 [1]) [nM] | other results
Cc1ncsc1-c1ccc(CNC(=O)[C@@H]2C[C@@H](O)CN2C(=O)[C@@H](NC(=O)COc2ccc(C(c3ccc(Cl)cc3)N3CCN(C(=O)c4noc(C)c4[N+](=O)[O-])CC3)cc2)C(C)(C)C)cc1 (stereo not given in full) | 2140 | 
Cc1ncsc1-c1ccc(CNC(=O)[C@@H]2C[C@@H](O)CN2C(=O)[C@@H](NC(=O)CCOc2ccc(C(c3ccc(Cl)cc3)N3CCN(C(=O)c4noc(C)c4[N+](=O)[O-])CC3)cc2)C(C)(C)C)cc1 (stereo not given in full) | 2160 | 
Cc1ncsc1-c1ccc(CNC(=O)[C@@H]2C[C@@H](O)CN2C(=O)[C@@H](NC(=O)CCCCCCCCOc2ccc(C(c3ccc(Cl)cc3)N3CCN(C(=O)c4noc(C)c4[N+](=O)[O-])CC3)cc2)C(C)(C)C)cc1 (stereo not given in full) | 767 | 
O=C1CCC(N2C(=O)c3cccc(NCCOCCOCCOCCn4cc(COc5ccc(N(C(=O)CCl)C(C(=O)NCCc6ccccc6)c6cccs6)cc5Cl)nn4)c3C2=O)C(=O)N1 (stereo not given) |  | EC50 [2]: 200 nM
Cc1ncsc1-c1ccc(CNC(=O)[C@@H]2C[C@@H](O)CN2C(=O)[C@@H](NC(=O)COCCOCCOCCOCCOc2ccc(C(c3ccc(Cl)cc3)N3CCN(C(=O)c4noc(C)c4[N+](=O)[O-])CC3)cc2)C(C)(C)C)cc1 (stereo not given in full) | 4730 | 
Cc1ncsc1-c1ccc(CNC(=O)[C@@H]2C[C@@H](O)CN2C(=O)[C@@H](NC(=O)COCCOCCOCCOc2ccc(C(c3ccc(Cl)cc3)N3CCN(C(=O)c4noc(C)c4[N+](=O)[O-])CC3)cc2)C(C)(C)C)cc1 (stereo not given in full) | 3240 | 
Cc1ncsc1-c1ccc(CNC(=O)[C@@H]2C[C@@H](O)CN2C(=O)[C@@H](NC(=O)CCCCCCCOc2ccc(C(c3ccc(Cl)cc3)N3CCN(C(=O)c4noc(C)c4[N+](=O)[O-])CC3)cc2)C(C)(C)C)cc1 (stereo not given in full) | 1680 | 
Cc1ncsc1-c1ccc(CNC(=O)[C@@H]2C[C@@H](O)CN2C(=O)[C@@H](NC(=O)CCCCOc2ccc(C(c3ccc(Cl)cc3)N3CCN(C(=O)c4noc(C)c4[N+](=O)[O-])CC3)cc2)C(C)(C)C)cc1 (stereo not given in full) | 1540 | 
Cc1ncsc1-c1ccc(CNC(=O)[C@@H]2C[C@@H](O)CN2C(=O)[C@@H](NC(=O)CCCOc2ccc(C(c3ccc(Cl)cc3)N3CCN(C(=O)c4noc(C)c4[N+](=O)[O-])CC3)cc2)C(C)(C)C)cc1 (stereo not given in full) |  | inhibition (HT-1080 [1]): inactive
Cc1ncsc1-c1ccc(CNC(=O)[C@@H]2C[C@@H](O)CN2C(=O)[C@@H](NC(=O)CCCCCOc2ccc(C(c3ccc(Cl)cc3)N3CCN(C(=O)c4noc(C)c4[N+](=O)[O-])CC3)cc2)C(C)(C)C)cc1 (stereo not given in full) | 2290 | 

Further lines, with some results ahead:

IC50 (HT-1080 [1]) [nM] | SMILES | other results
153 | Cc1onc(C(=O)N2CCN(C(c3ccc(Cl)cc3)c3ccc(Cl)cc3)CC2)c1[N+](=O)[O-] | 
4450 | Cc1ncsc1-c1ccc(CNC(=O)[C@@H]2C[C@@H](O)CN2C(=O)[C@@H](NC(=O)C2CCN(CC3CCN(C(=O)COc4ccc(C(c5ccc(Cl)cc5)N5CCN(C(=O)c6noc(C)c6[N+](=O)[O-])CC5)cc4)CC3)CC2)C(C)(C)C)cc1 (stereo not given in full) | 
4760 | Cc1ncsc1-c1ccc(CNC(=O)[C@@H]2C[C@@H](O)CN2C(=O)[C@@H](NC(=O)CN2CCN(CC3CCN(C(=O)COc4ccc(C(c5ccc(Cl)cc5)N5CCN(C(=O)c6noc(C)c6[N+](=O)[O-])CC5)cc4)CC3)CC2)C(C)(C)C)cc1 (stereo not given in full) | 
1830 | Cc1ncsc1-c1ccc(CNC(=O)[C@@H]2C[C@@H](O)CN2C(=O)[C@@H](NC(=O)COCCOc2ccc(C(c3ccc(Cl)cc3)N3CCN(C(=O)c4noc(C)c4[N+](=O)[O-])CC3)cc2)C(C)(C)C)cc1 (stereo not given in full) | 
889 | Cc1ncsc1-c1ccc(CNC(=O)[C@@H]2C[C@@H](O)CN2C(=O)[C@@H](NC(=O)CCCCCCCCCCOc2ccc(C(c3ccc(Cl)cc3)N3CCN(C(=O)c4noc(C)c4[N+](=O)[O-])CC3)cc2)C(C)(C)C)cc1 (stereo not given in full) | 
1350 | Cc1ncsc1-c1ccc(CNC(=O)[C@@H]2C[C@@H](O)CN2C(=O)[C@@H](NC2CC3(CCN(C(=O)COc4ccc(C(c5ccc(Cl)cc5)N5CCN(C(=O)c6noc(C)c6[N+](=O)[O-])CC5)cc4)CC3)C2)C(C)(C)C)cc1 (stereo not given in full) | 
2350 | Cc1ncsc1-c1ccc(CNC(=O)[C@@H]2C[C@@H](O)CN2C(=O)[C@@H](NC(=O)CCCCCCCCCCCOc2ccc(C(c3ccc(Cl)cc3)N3CCN(C(=O)c4noc(C)c4[N+](=O)[O-])CC3)cc2)C(C)(C)C)cc1 (stereo not given in full) | 
2070 | Cc1ncsc1-c1ccc(CNC(=O)[C@@H]2C[C@@H](O)CN2C(=O)[C@@H](NC(=O)COCCOCCOc2ccc(C(c3ccc(Cl)cc3)N3CCN(C(=O)c4noc(C)c4[N+](=O)[O-])CC3)cc2)C(C)(C)C)cc1 (stereo not given in full) | 
1360 | Cc1ncsc1-c1ccc(CNC(=O)[C@@H]2C[C@@H](O)CN2C(=O)[C@@H](NC(=O)CCCCCCOc2ccc(C(c3ccc(Cl)cc3)N3CCN(C(=O)c4noc(C)c4[N+](=O)[O-])CC3)cc2)C(C)(C)C)cc1 (stereo not given in full) | 
435 | Cc1ncsc1-c1ccc(CNC(=O)[C@@H]2C[C@@H](O)CN2C(=O)[C@@H](NC(=O)CCCCCCCCCOc2ccc(C(c3ccc(Cl)cc3)N3CCN(C(=O)c4noc(C)c4[N+](=O)[O-])CC3)cc2)C(C)(C)C)cc1 (stereo not given in full) | Activity [3]: inactive; Activity (HT-1080 [4]): Dose-Dependent Effect; Emax [5]: 86%; Activity [6]: 50%; EC50 [7]: 135 nM; Activity [8]: Dose-Dependent Effect; Activity [9]: > 80%; Activity [10]: Active; Activity (HT-1080 [11]): inactive
1210 | Cc1ncsc1-c1ccc([C@H](C)NC(=O)[C@@H]2C[C@@H](O)CN2C(=O)[C@@H](NC(=O)CCCCCCCCCOc2ccc(C(c3ccc(Cl)cc3)N3CCN(C(=O)c4noc(C)c4[N+](=O)[O-])CC3)cc2)C(C)(C)C)cc1 (stereo not given in full) | 
